Assay results from different studies.
Compare with care: the assays were run in different laboratories.
Read-out: cell growth or viability

Structure (SMILES)	cell line	method	time	setting	quantity	value
CCCN1C(=O)[C@H](CC(C)C)NC(=O)[C@@H](N(C)C(=O)[C@H](CC2CCC2)NC(=O)[C@@H]2C[C@@H](F)CN2C(=O)[C@@](C)(O)C(F)(F)F)CCCCNC(=O)C2(CC2)NC(=O)[C@@H]1Cc1cc(Cl)ccc1Cl	NCI-H446	MTT	5 days	–	GI50	28 nM
COc1ccc(N)cc1-c1c[nH]c2ncc(-c3cncc(C(=O)N(C)C)c3)cc12	K562	MTT	72 h	–	GI50	175 nM
C=C(F)C(=O)N1CCN(c2nc(OC[C@@H]3CCCN3C)nc3c2CCN(c2cccc4cccc(Cl)c24)C3)C[C@@H]1CC#N	NCI-H1373	ATP luminescence	–	3D culture	IC50	5.15 nM
O=C(C=Cc1ccccc1)Nc1cc(-c2ccnc(N3CCC(O)CC3)c2)ccn1	MCF-10A	MTT	72 h	–	IC50	3330 nM
Cc1cc(C)c(CNC(=O)c2cc(Cl)c3c(c2C)O[C@@](C)([C@H]2CC[C@H](N(C)C)CC2)O3)c(=O)[nH]1	HT-1376	ATP luminescence	18 days	–	GI50	18 nM
CN1CCc2cc(Nc3ncc(C4CC4)c(NCCCNC(=O)C4CCC4)n3)ccc2C1	K562	MTT	72 h	–	GI50	> 1000 nM
C=CC(=O)NC1CCN(c2ncc3ncnc(Nc4ccc(Oc5ccc6c(c5)ncn6C)c(C)c4)c3n2)CC1	NCI-H1373	–	–	–	EC50	137 µM
Cc1sc2c(c1C)C(c1ccc(Cl)cc1)=N[C@@H](CC(=O)NCCCCCCCCNC(=O)COc1cccc3c1C(=O)N(C1CCC(=O)NC1=O)C3=O)c1nnc(C)n1-2 (some centres unmarked)	K562	ATP luminescence	–	–	IC50	343 nM
COc1cc2c3c(n(CCCNC(C)C)c(=O)c2cc1OC)-c1nc2c(cc1C3=O)OCO2	K562	MTS	72 h	–	IC50	182 nM
C=CC[C@@H]1/C=C(\C)C[C@H](C)C[C@H](OC)[C@H]2O[C@@](O)(C(=O)C(=O)N3CCCC[C@H]3C(=O)O[C@H](/C(C)=C/[C@@H]3CC[C@@H](O)[C@H](OC)C3)[C@H](C)[C@@H](O)CC1=O)[C@H](C)C[C@@H]2OC	K562	MTT	72 h	–	GI50	> 1000 nM
O=C(O)c1ccccc1Nc1cccc(C(F)(F)F)c1	HCT-15	SRB	48 h	–	GI50	> 30000 nM
COc1cc2c3c(n(CCCn4ccnc4)c(=O)c2cc1OC)-c1nc2c(cc1C3=O)OCO2	K562	MTS	72 h	–	IC50	580 nM
C=CC(=O)c1cccnc1Nc1cc(C(F)(F)F)ccc1OCc1ccccc1	HCT-15	SRB	48 h	–	GI50	19500 nM
C=CS(=O)(=O)Nc1ccc(OC)c(-c2c[nH]c3ncc(-c4cncc(C(=O)N(C)C)c4)cc23)c1	K562	MTT	72 h	–	GI50	> 1000 nM
O=C(NO)c1ccc(CNc2nc3cccc(-c4ccc5c(c4)OCO5)n3n2)cc1	HOP-92	SRB	–	–	GI50	700 nM
COc1ccc(OCc2ccc([N+](=O)[O-])cc2)cc1-c1c[nH]c2ncc(-c3cncc(C(=O)N(C)C)c3)cc12	K562	MTT	72 h	–	GI50	697 nM
CC(C)C[C@@H]1NC(=O)[C@@H](N(C)C(=O)[C@@H](NC(=O)[C@@H]2C[C@@H](F)CN2C(=O)C2(C(F)(F)F)CC(F)(F)C2)C2CC2)CCCCNC(=O)C(C)(C)NC(=O)[C@H](Cc2cc(Cl)nn2-c2ccccc2)N(C)C1=O	NCI-H446	MTT	5 days	–	GI50	4400 nM
